Test results as given in ChEMBL document CHEMBL1150111, “Natural products inhibiting Candida albicans secreted aspartic proteases from Lycopodium cernuum” (J Nat Prod, 2002).
≈ marks a conversion by molar mass, not a printed value. Calls of active or inactive are those of the source. The rule behind the calls is not given here.

What was measured:
[1] = system: Candida albicans; experiment: (§1) Inhibition of Candida albicans secreted aspartic protease
How it was run: (§2)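 Candida albicans secreted aspartic protease (SAP) inhibition assay run by the earlier published method. Aspartic protease inhibitor pepstatin A served as positive control. Activity is reported as IC50 in µg/mL.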

[2] = as §1; how it was run: as §2

Row | SMILES | Activity [1] | IC50 [2]
1 | CC1(C)[C@@H](O)CC[C@@]2(C)[C@H]1CC[C@@]1(C)CC3=CC[C@H]4C(C)(C)[C@@H](O)CC[C@]4(C)[C@H]3CC[C@@H]12 | inactive | –
2 | CC(=O)O[C@H]1CC[C@@]2(C)[C@@H](CC[C@@]3(C)C[C@@]4(O)[C@H](CC[C@@H]32)[C@@]2(C)CC[C@@H](OC(C)=O)C(C)(C)[C@@H]2C[C@@H]4O)[C@@]1(C)C(=O)O | inactive | –
3 | COC(=O)[C@]1(C)[C@@H]2CC[C@@]3(C)CC4=CC(=O)[C@@H]5[C@](C)(CC[C@@H](O)[C@]5(C)CO)[C@H]4CC[C@@H]3[C@@]2(C)CC[C@@H]1O | inactive | –
4 | C[C@@]12CC[C@@H]3[C@](C)(CC[C@H](O)[C@]3(C)C(=O)O)[C@H]1CC[C@@H]1[C@@]3(C)CC[C@@H](O)[C@](C)(CO)[C@@H]3C[C@H](O)[C@@]1(O)C2 [LYCERNUIC ACID C] | – | 20 µg/mL (≈ 38.3 µM)
5 | C[C@@]12CC[C@@H]3[C@](C)(CC[C@H](O)[C@]3(C)C(=O)O)[C@H]1CC[C@H]1C(=CC[C@@H]3[C@]1(C)CC[C@@H](O)[C@]3(C)CO)C2 | inactive | –
6 | CC1(C)[C@@H](O)CC[C@@]2(C)[C@H]1CC[C@@]1(C)CC3=CC[C@H]4C(C)(C)[C@H](O)CC[C@]4(C)[C@H]3CC[C@@H]12 | inactive | –
7 | CC1(C)[C@H](O)CC[C@]2(C)[C@H]3CC[C@H]4[C@@](C)(CC[C@@H]5[C@]4(C)CC[C@@H](O)[C@]5(C)CO)CC3=CC(=O)[C@@H]12 | inactive | –
8 | CC(=O)O[C@H]1CC[C@@]2(C)[C@@H](CC[C@@]3(C)CC4=C(CC[C@@H]32)[C@@]2(C)CC[C@@H](OC(C)=O)C(C)(C)[C@@H]2CC4)[C@@]1(C)C(=O)O | inactive | –
9 | CC1(C)[C@H](O)CC[C@@]2(C)[C@H]1CC[C@]1(O)C[C@]3(C)CC[C@@H]4[C@](C)(CC[C@H](O)[C@]4(C)C(=O)O)[C@H]3CC[C@@H]12 | inactive | –
10 | CC1(C)[C@H](O)CC[C@]2(C)[C@H]3CC[C@H]4[C@@](C)(CC[C@@H]5[C@]4(C)CC[C@H](O)[C@]5(C)C(=O)O)C[C@]3(O)[C@@H](O)C[C@@H]12 | inactive | –
11 | COC(=O)[C@@]1(C)[C@H](O)CC[C@@]2(C)[C@H]1CC[C@@]1(C)CC3=CC(=O)[C@@H]4[C@](C)(CC[C@@H](O)[C@]4(C)CO)[C@H]3CC[C@@H]12 | inactive | –
12 | CC(=O)O[C@H]1CC[C@@]2(C)[C@@H](CC[C@@]3(C)C[C@@]4(O)[C@H](O)C[C@H]5C(C)(C)[C@H](OC(C)=O)CC[C@]5(C)[C@H]4CC[C@@H]32)[C@@]1(C)C(=O)O | inactive | –
13 | CC(=O)OC[C@]1(C)[C@@H]2C[C@H](OC(C)=O)[C@@]3(O)C[C@]4(C)CC[C@@H]5[C@](C)(CC[C@H](OC(C)=O)[C@]5(C)C(=O)O)[C@H]4CC[C@@H]3[C@@]2(C)CC[C@H]1OC(C)=O | inactive | –
14 | CC(C)CC(=O)N[C@H](C(=O)N[C@H](C(=O)N[C@@H](CC(C)C)[C@@H](O)CC(=O)N[C@@H](C)C(=O)N[C@@H](CC(C)C)[C@@H](O)CC(=O)O)C(C)C)C(C)C [PEPSTATIN] | – | 0.0015 µg/mL (≈ 0.00219 µM)
15 | O=C(/C=C/c1ccc(O)cc1)OC[C@H]1O[C@@H](Oc2ccc(-c3cc(=O)c4c(O)cc(O)cc4o3)cc2)[C@H](OC(=O)/C=C/c2ccc(O)cc2)[C@@H](O)[C@@H]1O | – | 8.5 µg/mL (≈ 11.7 µM)
16 | CC(=O)O[C@H]1CC[C@@]2(C)[C@@H](CC[C@@]3(C)CC4=CC[C@H]5C(C)(C)[C@H](OC(C)=O)CC[C@]5(C)[C@H]4CC[C@@H]32)[C@@]1(C)C(=O)O | inactive | –
17 | CC(=O)O[C@H]1CC[C@@]2(C)[C@@H](CC[C@@]3(C)C[C@@]4(O)CC[C@H]5C(C)(C)[C@H](OC(C)=O)CC[C@]5(C)[C@H]4CC[C@@H]32)[C@@]1(C)C(=O)O | inactive | –
18 | CC1(C)[C@H](O)CC[C@]2(C)[C@H]3CC[C@H]4[C@@](C)(CC[C@@H]5[C@]4(C)CC[C@H](O)[C@]5(C)C(=O)O)CC3=CC[C@@H]12 | inactive | –
